Measurements reported in the M2OR odorant receptor database.
Changes are numbered by the printed parent chain.

Columns and labels:
Conditions in all cases: stereoisomer not certain
OR5AR1 (Homo sapiens) = biological target: T1, OR5AR1 (Homo sapiens) (UniProt Q8NGP9)
T1 sequence (whole entry): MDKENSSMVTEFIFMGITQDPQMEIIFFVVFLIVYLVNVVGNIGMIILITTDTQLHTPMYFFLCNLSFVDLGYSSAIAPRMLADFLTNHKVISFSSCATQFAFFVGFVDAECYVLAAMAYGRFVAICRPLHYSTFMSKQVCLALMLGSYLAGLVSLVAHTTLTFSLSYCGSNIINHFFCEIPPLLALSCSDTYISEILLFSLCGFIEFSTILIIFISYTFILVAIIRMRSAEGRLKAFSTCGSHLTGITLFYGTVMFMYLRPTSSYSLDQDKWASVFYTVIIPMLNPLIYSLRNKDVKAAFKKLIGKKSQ
Outline: (§1)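 Each receptor–molecule pair is labelled responsive or non-responsive (inactive) according to whether the original authors judged the measured signal statistically different from baseline. The data were taken from the main text and supplementary material of published papers and checked for typos and inconsistencies. Assay methods differed by source, with transient luciferase assays in mammalian cell lines being common.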

OR5AS1 (Homo sapiens) = biological target: T2, OR5AS1 (Homo sapiens) (UniProt Q8N127)
T2 sequence (whole entry): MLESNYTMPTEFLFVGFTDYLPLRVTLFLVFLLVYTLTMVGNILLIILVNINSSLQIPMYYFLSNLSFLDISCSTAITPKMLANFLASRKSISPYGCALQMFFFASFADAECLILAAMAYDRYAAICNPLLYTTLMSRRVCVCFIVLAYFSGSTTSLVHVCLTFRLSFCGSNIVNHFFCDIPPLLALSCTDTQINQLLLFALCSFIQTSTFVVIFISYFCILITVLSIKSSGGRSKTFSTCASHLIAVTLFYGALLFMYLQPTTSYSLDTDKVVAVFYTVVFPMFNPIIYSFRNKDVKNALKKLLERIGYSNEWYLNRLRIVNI
Outline: as §1

OR5AU1 (Homo sapiens) = biological target: T3, OR5AU1 (Homo sapiens) (UniProt Q8NGC0)
T3 sequence (whole entry): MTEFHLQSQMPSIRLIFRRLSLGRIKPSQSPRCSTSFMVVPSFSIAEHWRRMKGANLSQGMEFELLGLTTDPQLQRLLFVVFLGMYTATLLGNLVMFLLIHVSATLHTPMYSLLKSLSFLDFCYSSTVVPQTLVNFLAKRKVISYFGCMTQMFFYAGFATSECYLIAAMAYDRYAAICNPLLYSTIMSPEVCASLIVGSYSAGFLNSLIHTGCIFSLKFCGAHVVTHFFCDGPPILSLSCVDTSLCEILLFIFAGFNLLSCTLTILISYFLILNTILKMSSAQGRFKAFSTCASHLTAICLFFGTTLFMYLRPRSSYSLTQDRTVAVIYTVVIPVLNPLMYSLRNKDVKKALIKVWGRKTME
Outline: as §1

OR5B12 (Homo sapiens) = biological target: T4, OR5B12 (Homo sapiens) (UniProt Q96R08)
T4 sequence (whole entry): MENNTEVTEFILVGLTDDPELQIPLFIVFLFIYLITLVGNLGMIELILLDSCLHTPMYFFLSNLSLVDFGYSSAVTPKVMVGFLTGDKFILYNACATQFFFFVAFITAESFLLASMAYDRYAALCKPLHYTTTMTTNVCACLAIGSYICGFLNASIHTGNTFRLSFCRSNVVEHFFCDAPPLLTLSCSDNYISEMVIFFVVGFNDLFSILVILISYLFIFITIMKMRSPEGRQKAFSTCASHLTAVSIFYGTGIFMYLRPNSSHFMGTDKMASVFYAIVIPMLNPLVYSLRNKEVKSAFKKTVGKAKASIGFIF
Outline: as §1

OR5B17 (Homo sapiens) = biological target: T5, OR5B17 (Homo sapiens) (UniProt Q8NGF7)
T5 sequence (whole entry): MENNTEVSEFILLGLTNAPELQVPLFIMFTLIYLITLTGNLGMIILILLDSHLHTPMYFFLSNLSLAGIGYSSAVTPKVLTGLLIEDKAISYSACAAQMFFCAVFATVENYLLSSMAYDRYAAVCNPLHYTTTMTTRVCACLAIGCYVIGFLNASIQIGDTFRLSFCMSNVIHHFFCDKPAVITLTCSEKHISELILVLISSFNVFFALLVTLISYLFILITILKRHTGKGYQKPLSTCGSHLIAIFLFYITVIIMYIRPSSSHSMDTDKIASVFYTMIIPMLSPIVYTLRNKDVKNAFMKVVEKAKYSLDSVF
Outline: as §1

OR5B2 (Homo sapiens) = biological target: T6, OR5B2 (Homo sapiens) (UniProt Q96R09)
T6 sequence (whole entry): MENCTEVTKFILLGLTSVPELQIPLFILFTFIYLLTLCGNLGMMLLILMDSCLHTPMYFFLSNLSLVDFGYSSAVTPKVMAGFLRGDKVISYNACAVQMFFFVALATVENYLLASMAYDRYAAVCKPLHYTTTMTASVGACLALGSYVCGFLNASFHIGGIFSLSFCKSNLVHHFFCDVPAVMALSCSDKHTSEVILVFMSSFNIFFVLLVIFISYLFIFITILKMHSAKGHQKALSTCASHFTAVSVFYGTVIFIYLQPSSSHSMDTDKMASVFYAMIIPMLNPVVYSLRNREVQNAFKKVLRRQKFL
Outline: as §1

OR5B21 (Homo sapiens) = biological target: T7, OR5B21 (Homo sapiens) (UniProt A6NL26)
T7 sequence (whole entry): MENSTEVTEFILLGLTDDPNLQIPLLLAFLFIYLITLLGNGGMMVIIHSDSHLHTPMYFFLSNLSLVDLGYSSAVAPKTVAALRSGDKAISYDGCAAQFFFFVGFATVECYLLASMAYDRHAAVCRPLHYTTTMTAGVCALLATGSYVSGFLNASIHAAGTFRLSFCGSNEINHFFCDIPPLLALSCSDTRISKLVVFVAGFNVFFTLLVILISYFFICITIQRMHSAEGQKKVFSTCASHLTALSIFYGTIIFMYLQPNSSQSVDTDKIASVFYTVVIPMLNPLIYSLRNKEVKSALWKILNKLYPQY
Outline: as §1

OR5B3 (Homo sapiens) = biological target: T8, OR5B3 (Homo sapiens) (UniProt Q8NH48)
T8 sequence (whole entry): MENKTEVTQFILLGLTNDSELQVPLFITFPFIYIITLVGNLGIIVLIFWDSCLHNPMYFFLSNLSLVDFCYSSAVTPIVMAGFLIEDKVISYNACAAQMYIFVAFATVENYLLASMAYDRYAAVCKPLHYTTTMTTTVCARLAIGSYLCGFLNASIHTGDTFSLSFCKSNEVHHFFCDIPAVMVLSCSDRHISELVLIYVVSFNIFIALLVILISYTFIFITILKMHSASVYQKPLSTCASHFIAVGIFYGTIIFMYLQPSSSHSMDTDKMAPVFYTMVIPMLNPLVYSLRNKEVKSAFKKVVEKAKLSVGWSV
Outline: as §1

OR5B2 E6D = tested on: T9, OR5B2 E6D
T9 sequence (whole entry): T6 sequence (whole entry) with E6D
Outline: as §1

OR5B3 I198V G247A = tested on: T10, OR5B3 I198V G247A
T10 sequence (whole entry): T8 sequence (whole entry) with I198V, G247A
Outline: as §1

Measured: odorant receptor agonist call;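 also: active if original authors judged signal statistically different from baseline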

CCCCCC(S)C(C)CO (stereo unspecified)
not listed: OR5B2 E6D | OR5B3 I198V G247A
inactive: all other assays above

Cc1ccc(C(C)C)cc1O
inactive: OR5B17 (Homo sapiens)

CC1CCCCCCCCCCCCC(=O)C1 (stereo unspecified)
not listed: OR5B2 E6D | OR5B3 I198V G247A
inactive: all other assays above

CC1=NC(C)C(C)S1 (stereo unspecified)
inactive: all assays above

CC1=C(O)C(=O)C(C)O1 (stereo unspecified)
inactive: all assays above

CCCCCCC=CCCC=O
inactive: all assays above

CC1=C(O)C(=O)OC1C (stereo unspecified)
inactive: all assays above

CCC1OC(=O)C(O)=C1C (stereo unspecified)
inactive: all assays above

CCC=C(C)C(O)CCCCC (stereo unspecified)
inactive: OR5B17 (Homo sapiens)

CC(=O)c1c(C)c([N+](=O)[O-])c(C(C)(C)C)c([N+](=O)[O-])c1C
not listed: OR5B2 E6D | OR5B3 I198V G247A
inactive: all other assays above

CCC1OC(C)=C(O)C1=O (stereo unspecified)
inactive: all assays above

OCc1ccccc1
inactive: OR5B17 (Homo sapiens)

COC1CC2CC1C1CC(C=O)CC21 (stereo unspecified)
inactive: OR5B17 (Homo sapiens)

Cc1cnc(C)c(C)n1
inactive: all assays above

CCCCCC(=O)C(C)C(C)=O (stereo unspecified)
not listed: OR5B2 E6D | OR5B3 I198V G247A
inactive: all other assays above

CC(CO)CS (stereo unspecified)
not listed: OR5B2 E6D | OR5B3 I198V G247A
inactive: all other assays above

CCCC(S)CCOC(C)=O (stereo unspecified)
inactive: all assays above

CCCCC(S)C(C)CO (stereo unspecified)
not listed: OR5B2 E6D | OR5B3 I198V G247A
inactive: all other assays above

CCC(S)C(C)CO (stereo unspecified)
not listed: OR5B2 E6D | OR5B3 I198V G247A
inactive: all other assays above

COc1ccc(C)cc1
inactive: OR5B17 (Homo sapiens)
